Results published in ChEMBL document CHEMBL1759999, “Exploration of (S)-3-aminopyrrolidine as a potentially interesting scaffold for discovery of novel Abl and PI3K dual inhibitors” (Eur J Med Chem, 2011).
Calls of active or inactive are those of the source. No cut-off for these calls is given here.

Assays:
[1] = system: K562; assay: Cytotoxicity against human K562 cells after 48 hrs by MTT assay; type: functional, cell-based; conditions: K562, 48 h
In short: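 K562 cells grown in DMEM with 10% FBS plus penicillin and streptomycin, humidified air, 37 °C, 5% CO2. Cells seeded in 96-well plates and exposed to compounds at varying concentrations for 48 h. Viability read by MTT. IC50 derived from inhibition rates at each concentration. Values are means of three experiments.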

[2] = target: Tyrosine-protein kinase ABL2 (Homo sapiens) (UniProt P42684); assay: Inhibition of Abl2 at 20 uM after 1 hr by luminescence assay
Sequence of Tyrosine-protein kinase ABL2 (Homo sapiens) (P42684 whole entry): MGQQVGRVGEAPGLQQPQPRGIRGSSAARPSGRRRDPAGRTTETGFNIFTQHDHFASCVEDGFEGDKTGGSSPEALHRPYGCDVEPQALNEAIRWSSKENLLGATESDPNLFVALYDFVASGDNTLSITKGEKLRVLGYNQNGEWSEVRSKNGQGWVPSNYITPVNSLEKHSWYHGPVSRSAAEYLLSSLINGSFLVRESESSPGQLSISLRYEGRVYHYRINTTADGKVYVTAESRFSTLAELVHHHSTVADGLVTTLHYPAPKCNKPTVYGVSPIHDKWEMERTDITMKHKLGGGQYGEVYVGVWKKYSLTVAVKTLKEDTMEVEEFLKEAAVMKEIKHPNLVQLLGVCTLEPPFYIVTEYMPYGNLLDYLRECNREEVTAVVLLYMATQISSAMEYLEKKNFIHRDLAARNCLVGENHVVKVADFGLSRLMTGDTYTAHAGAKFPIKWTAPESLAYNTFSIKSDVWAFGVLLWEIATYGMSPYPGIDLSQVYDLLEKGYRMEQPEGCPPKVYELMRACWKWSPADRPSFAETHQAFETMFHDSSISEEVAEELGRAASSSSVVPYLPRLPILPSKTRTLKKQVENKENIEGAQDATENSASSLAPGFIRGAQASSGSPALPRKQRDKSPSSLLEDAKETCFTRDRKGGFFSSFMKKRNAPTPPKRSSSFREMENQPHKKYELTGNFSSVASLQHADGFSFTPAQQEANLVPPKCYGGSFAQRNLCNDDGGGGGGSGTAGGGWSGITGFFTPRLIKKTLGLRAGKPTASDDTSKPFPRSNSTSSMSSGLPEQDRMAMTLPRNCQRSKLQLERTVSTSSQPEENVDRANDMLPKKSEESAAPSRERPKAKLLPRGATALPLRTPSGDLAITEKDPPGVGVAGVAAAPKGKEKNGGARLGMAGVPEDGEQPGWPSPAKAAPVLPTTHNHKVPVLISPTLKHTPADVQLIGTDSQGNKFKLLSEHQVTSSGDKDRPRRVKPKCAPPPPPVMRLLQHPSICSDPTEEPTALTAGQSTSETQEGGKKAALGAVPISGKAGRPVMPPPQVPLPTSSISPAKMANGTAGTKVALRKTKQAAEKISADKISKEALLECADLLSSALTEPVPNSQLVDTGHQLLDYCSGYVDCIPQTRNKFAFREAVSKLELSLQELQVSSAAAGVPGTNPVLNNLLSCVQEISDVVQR
In short: (§1)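 Kinase incubated with substrate, test compound and ATP in a final buffer of 25 mM HEPES. Controls were staurosporine for Abl and PI103 for PI3K.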

[3] = target: Phosphatidylinositol 4,5-bisphosphate 3-kinase catalytic subunit alpha isoform (Homo sapiens) (UniProt P42336); assay: Inhibition of PI3Kalpha at 20 uM after 1 hr by luminescence assay; in short: as §1
Sequence of Phosphatidylinositol 4,5-bisphosphate 3-kinase catalytic subunit alpha isoform (Homo sapiens) (P42336 whole entry, canonical isoform): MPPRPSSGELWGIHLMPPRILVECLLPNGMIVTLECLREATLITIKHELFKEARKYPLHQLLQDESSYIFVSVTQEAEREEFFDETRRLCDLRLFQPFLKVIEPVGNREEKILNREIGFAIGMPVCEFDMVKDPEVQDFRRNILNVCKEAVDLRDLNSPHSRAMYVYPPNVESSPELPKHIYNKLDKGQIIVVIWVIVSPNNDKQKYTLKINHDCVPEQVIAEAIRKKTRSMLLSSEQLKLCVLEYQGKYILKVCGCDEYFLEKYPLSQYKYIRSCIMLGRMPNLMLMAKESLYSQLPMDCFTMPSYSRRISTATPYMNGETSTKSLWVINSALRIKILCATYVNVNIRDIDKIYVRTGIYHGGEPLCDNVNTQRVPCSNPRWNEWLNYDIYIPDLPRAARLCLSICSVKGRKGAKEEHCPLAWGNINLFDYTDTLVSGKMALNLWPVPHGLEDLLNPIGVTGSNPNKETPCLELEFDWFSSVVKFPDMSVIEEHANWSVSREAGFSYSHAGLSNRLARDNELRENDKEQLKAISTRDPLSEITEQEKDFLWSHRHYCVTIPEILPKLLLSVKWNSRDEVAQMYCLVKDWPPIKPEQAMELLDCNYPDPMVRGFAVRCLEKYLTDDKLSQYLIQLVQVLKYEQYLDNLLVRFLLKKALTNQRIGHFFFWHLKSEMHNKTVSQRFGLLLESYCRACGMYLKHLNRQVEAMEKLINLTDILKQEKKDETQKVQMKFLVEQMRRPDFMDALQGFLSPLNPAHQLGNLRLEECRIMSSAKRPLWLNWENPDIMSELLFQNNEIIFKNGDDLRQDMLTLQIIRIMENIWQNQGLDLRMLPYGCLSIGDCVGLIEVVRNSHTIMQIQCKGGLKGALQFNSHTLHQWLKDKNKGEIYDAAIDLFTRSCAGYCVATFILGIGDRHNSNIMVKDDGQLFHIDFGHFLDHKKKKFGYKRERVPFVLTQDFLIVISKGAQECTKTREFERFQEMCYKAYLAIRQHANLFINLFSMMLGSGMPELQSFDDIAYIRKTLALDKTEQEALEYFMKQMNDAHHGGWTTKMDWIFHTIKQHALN

[4] = system: K562; assay: Induction of apoptosis in human K562 cells at 5 uM after 24 hrs by annexin V-FITC/propidium iodide staining by flow cytometry; type: functional, cell-based
In short: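 K562 cells were treated for 24 h, then untreated and treated cells were collected by centrifugation and washed twice with ice-cold PBS. Phosphatidylserine surface exposure was measured by Annexin V-FITC binding, with PI staining for membrane integrity. Read-out was flow cytometry.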

| inhibition [2] [%] | inhibition [3] [%] | SMILES | IC50 [1] [µM] | Activity [4] |
| --- | --- | --- | --- | --- |
|  |  | O=C(CN[C@H]1CCN(S(=O)(=O)Cc2ccccc2)C1)N1CCN(Cc2ccc(F)cc2)CC1 | 14.3 |  |
|  |  | O=C(CN[C@H]1CCN(S(=O)(=O)Cc2ccccc2)C1)N1CCN(Cc2cccc(Cl)c2)CC1 | 8.6 |  |
|  |  | Cc1ccc(CN2CCN(C(=O)CN[C@H]3CCN(S(=O)(=O)Cc4ccccc4)C3)CC2)cc1 | 8.2 |  |
|  |  | Cc1ccc(NC(=O)c2ccc(CN3CCN(C)CC3)cc2)cc1Nc1nccc(-c2cccnc2)n1 [IMATINIB] | 0.58 |  |
|  |  | COc1ccc(CN2CCN(C(=O)CN[C@H]3CCN(S(=O)(=O)Cc4ccccc4)C3)CC2)cc1 | 50.9 |  |
| 4.92 | 16.4 | O=C(CN[C@H]1CCN(S(=O)(=O)Cc2ccccc2)C1)N1CCN(Cc2ccc(Cl)cc2Cl)CC1 | 4.3 | inactive |
|  |  | O=C(CN[C@H]1CCN(S(=O)(=O)Cc2ccccc2)C1)N1CCN(Cc2ccccc2F)CC1 | 12.6 |  |
|  |  | COc1cccc(CN2CCN(C(=O)CN[C@H]3CCN(S(=O)(=O)Cc4ccccc4)C3)CC2)c1 | 60.8 |  |
| 1.39 | 13.5 | Cc1cc(C)c(CN2CCN(C(=O)CN[C@H]3CCN(S(=O)(=O)Cc4ccccc4)C3)CC2)c(C)c1 | 3.3 | inactive |
|  |  | Cc1ccccc1CN1CCN(C(=O)CN[C@H]2CCN(S(=O)(=O)Cc3ccccc3)C2)CC1 | 10.2 |  |
|  |  | O=C(CN[C@H]1CCN(S(=O)(=O)Cc2ccccc2)C1)N1CCN(Cc2ccccc2Cl)CC1 | 9 |  |
|  |  | COc1cc(CN2CCN(C(=O)CN[C@H]3CCN(S(=O)(=O)Cc4ccccc4)C3)CC2)cc(OC)c1OC | 93 |  |
|  |  | O=C(CN[C@H]1CCN(S(=O)(=O)Cc2ccccc2)C1)N1CCN(Cc2ccc(Cl)cc2)CC1 | 9.2 |  |
|  |  | COc1cc(CN2CCN(C(=O)CN[C@H]3CCN(S(=O)(=O)Cc4ccccc4)C3)CC2)cc(OC)c1 | 33.8 |  |
|  |  | O=C(CN[C@H]1CCN(S(=O)(=O)Cc2ccccc2)C1)N1CCN(Cc2c(Cl)cccc2Cl)CC1 | 28.4 |  |
|  |  | O=C(CN[C@H]1CCN(S(=O)(=O)Cc2ccccc2)C1)N1CCN(Cc2cccc(F)c2)CC1 | 13.2 |  |
|  |  | O=C(CN[C@H]1CCN(S(=O)(=O)Cc2ccccc2)C1)N1CCN(Cc2c(F)cccc2Cl)CC1 | 65.8 |  |
|  |  | Cc1cccc(CN2CCN(C(=O)CN[C@H]3CCN(S(=O)(=O)Cc4ccccc4)C3)CC2)c1 | 11.3 |  |
|  | 98.1 | Oc1cccc(-c2nc(N3CCOCC3)c3oc4ncccc4c3n2)c1 |  |  |
|  |  | O=C(CN[C@H]1CCN(S(=O)(=O)Cc2ccccc2)C1)N1CCN(Cc2ccccc2)CC1 | 9.5 |  |
| 4.49 | 12.1 | O=C(CN[C@H]1CCN(S(=O)(=O)Cc2ccccc2)C1)N1CCN(Cc2cccc(C(F)(F)F)c2)CC1 | 3.6 | inactive |

| SMILES | inhibition [2] [%] | inhibition [3] [%] | IC50 [1] [µM] | Activity [4] |
| --- | --- | --- | --- | --- |
| CN[C@@H]1C[C@H]2O[C@@](C)([C@@H]1OC)n1c3ccccc3c3c4c(c5c6ccccc6n2c5c31)C(=O)NC4 | 90.2 |  |  |  |
